Test results reported in ChEMBL document CHEMBL1144898, “Structure-based design and synthesis of novel potent Na+,K+ -ATPase inhibitors derived from a 5alpha,14alpha-androstane scaffold as positive inotropic compounds” (J Med Chem, 2003).

How the values were obtained:
[1] = target: Sodium/potassium-transporting ATPase; assay: Inhibitory activity against Na+/K+ ATPase was determined; assay type: protein-complex assay, Canis lupus familiaris
Cavia porcellus [2] = assay: Inotropic activity by slow intravenous infusion in anesthetized guinea pigs (dead/treated ratio = 1/5); assay type: functional
Cavia porcellus [3] = assay: Inotropic activity by slow intravenous infusion in anesthetized guinea pigs(Maximal increase in+dp/dtmax); assay type: functional
Method in brief: (§1)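 Anesthetized guinea pigs given compound by slow intravenous infusion; contractility read as +dP/dtmax. Values are the maximal increase in +dP/dtmax, the dose inducing the maximum inotropic effect, and the dose raising +dP/dtmax by 80% taken from dose–response curves.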

Cavia porcellus [4] = assay: Inotropic activity by slow intravenous infusion in anesthetized guinea pigs(Inotropic potency:dose increasing +dp/dtmax by 80%); assay type: functional; method in brief: as §1
Cavia porcellus [5] = assay: Inotropic activity by slow intravenous infusion in anesthetized guinea pigs(Dose inducing maximum positive inotropic effect); assay type: functional; method in brief: as §1
Cavia porcellus [6] = assay: (§2) Inotropic activity by slow intravenous infusion in anesthetized guinea pigs; assay type: organism-based; conditions: guinea pig, in vivo
[7] = system: Sodium/potassium-transporting ATPase (Canis lupus familiaris); assay: Inhibition activity against Na+/K+ ATPase (relative potency in comparison to digitoxigenin)
Cavia porcellus [8] = assay: Inotropic activity by slow intravenous infusion in anesthetized guinea pigs (dead/treated ratio = 1/3); assay type: functional
Cavia porcellus [9] = assay: Inotropic activity by slow intravenous infusion in anesthetized guinea pigs (dead/treated ratio = 10/10); assay type: functional
Cavia porcellus [10] = assay: Inotropic activity by slow intravenous infusion in anesthetized guinea pigs (dead/treated ratio = 3/3); assay type: functional
[11] = as §2; assay type: organism-based, Cavia porcellus; conditions: guinea pig, in vivo, read-out: LD/ED80
Cavia porcellus [12] = assay: Inotropic activity by slow intravenous infusion in anesthetized guinea pigs (dead/treated ratio = 7/8); assay type: functional

C[C@]12CC/C(=N\OCCN)C[C@@H]1C(=O)C[C@@H]1[C@@H]2CC[C@]2(C)C(O)CC[C@@H]12 (stereo not given in full)
IC50 [1]: 600 nM

C[C@]12CC/C(=N/OCCCN)C[C@@H]1[C@H](O)CC1C2CC[C@]2(C)C(O)CC[C@@H]12 (stereo not given in full)
IC50 [1]: 3000 nM

C[C@]12CCC(=NOCCN)C[C@@H]1[C@@H](O)C[C@@H]1[C@@H]2CC[C@]2(C)C(=O)CC[C@@H]12 (stereo in doubt; 22g)
Dead/treated (Cavia porcellus [2]): 1 | Increase (Cavia porcellus [3]): 207% | ED80 (Cavia porcellus [4]): 5.3 µM/kg | EDmax (Cavia porcellus [5]): 54.6 µM/kg | LD/ED80 (Cavia porcellus [6]): 17.8 | IC50 [1]: 1200 nM

C[C@H]1/C(=C/C(=O)OCCN(C)C)CCC2C1C(=O)CC1C(C)(C)[C@@H](O)CC[C@]21C (stereo not given in full) [CASSAINE]
IC50 [1]: 5000 nM | Relative potency [7]: 0.1

C[C@]12CC/C(=N\OCCCN)C[C@@H]1[C@H](O)C[C@@H]1[C@@H]2CC[C@]2(C)C(O)CC[C@@H]12 (stereo not given in full)
Increase (Cavia porcellus [3]): 99% | Dead/treated (Cavia porcellus [8]): 1 | ED80 (Cavia porcellus [4]): 1.58 µM/kg | EDmax (Cavia porcellus [5]): 7.37 µM/kg | IC50 [1]: 2000 nM

C[C@]12CC/C(=N/OCCN)C[C@@H]1[C@H](O)CC1C2CC[C@]2(C)C(O)CC[C@@H]12 (stereo not given in full)
IC50 [1]: 12000 nM

CC(=O)NCCO/N=C1\CC[C@@]2(C)[C@H](C1)C(=O)C[C@@H]1[C@@H]2CC[C@]2(C)C(=O)CC[C@@H]12
IC50 [1]: > 10000 nM

C[C@H]1O[C@@H](O[C@H]2[C@@H](O)C[C@H](O[C@H]3[C@@H](O)C[C@H](O[C@H]4CC[C@@]5(C)[C@H](CC[C@@H]6[C@@H]5C[C@@H](O)[C@]5(C)[C@@H](C7=CC(=O)OC7)CC[C@]65O)C4)O[C@@H]3C)O[C@@H]2C)C[C@H](O)[C@@H]1O [DIGOXIN]
Increase (Cavia porcellus [3]): 127% | Dead/treated (Cavia porcellus [9]): 10 | ED80 (Cavia porcellus [4]): 0.41 µM/kg | EDmax (Cavia porcellus [5]): 0.97 µM/kg

C[C@]12CC/C(=N\OCCCN)C[C@@H]1C(=O)C[C@@H]1[C@@H]2CC[C@]2(C)C(=O)CC[C@@H]12
Increase (Cavia porcellus [3]): 129% | Dead/treated (Cavia porcellus [8]): 1 | ED80 (Cavia porcellus [4]): 6.55 µM/kg | EDmax (Cavia porcellus [5]): 18.2 µM/kg | IC50 [1]: 800 nM

C[C@]12CC/C(=N\OCCN)C[C@@H]1[C@H](O)C[C@@H]1[C@@H]2CC[C@]2(C)C(O)CC[C@@H]12 (stereo not given in full)
Increase (Cavia porcellus [3]): 158% | Dead/treated (Cavia porcellus [10]): 3 | ED80 (Cavia porcellus [4]): 0.97 µM/kg | EDmax (Cavia porcellus [5]): 4.13 µM/kg | selectivity ratio [11]: 9.6 | IC50 [1]: 2000 nM

C[C@]12CCC(=NOCCN)C[C@@H]1[C@@H](O)C[C@@H]1[C@@H]2CC[C@]2(C)C(=O)CC[C@@H]12 (stereo in doubt; 22n)
Increase (Cavia porcellus [3]): 154% | Dead/treated (Cavia porcellus [8]): 1 | ED80 (Cavia porcellus [4]): 14.8 µM/kg | EDmax (Cavia porcellus [5]): 111.2 µM/kg | selectivity ratio [11]: 9.2 | IC50 [1]: 2500 nM

C[C@]12CCC(=NOCCN)C[C@@H]1C(=O)C[C@@H]1[C@@H]2CC[C@]2(C)C(=O)CC[C@@H]12 [ISTAROXIME]
Increase (Cavia porcellus [3]): 190% | Dead/treated (Cavia porcellus [12]): 7 | ED80 (Cavia porcellus [4]): 4.84 µM/kg | EDmax (Cavia porcellus [5]): 17.9 µM/kg | selectivity ratio [11]: 20.2

C[C@]12CC/C(=N\OCCN)C[C@@H]1C(O)C[C@@H]1[C@@H]2CC[C@]2(C)C(O)CC[C@@H]12 (stereo not given in full)
IC50 [1]: 10000 nM

C[C@]12CCC(=NOCCN)C[C@@H]1[C@H](O)CC1C2CC[C@]2(C)C(O)CC[C@@H]12 (stereo not given in full)
IC50 [1]: 1600 nM
